Screens (PubChem BioAssay)
Runt-SMMHC FRET = Runt domain-CBFb-SMMHC interaction inhibition; Q01196+Q13951; Cerulean-Runt/Venus-CBFb-SMMHC FRET ratio 530/480, 1 h; inhibition, % at 20 µM; 220,000 tested, 0.74% active;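 active = mean inhibition across duplicate retests at 20 µM reaching about 50%, limit read from the data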;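 note: inhibitors lower the FRET ratio by blocking Runt binding to CBFb-SMMHC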
Runt-CBFb FRET = inhibitors of human RUNX1 Runt domain binding to CBFb | AID 1496 | 220,000 tested, 0.46% active | inhibition, % at 20 µM | Q01196+Q13951 | Cerulean-Runt/Venus-CBFb FRET ratio 530/480, 1 h;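 active = inhibition over about 50% at 20 µM in the single-dose screen, limit read from the data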
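Measured by: fluorescence energy transfer, 422 nm excitation, 530/480 nm emission; test system: Cerulean-tagged RUNX1 Runt domain (FRET donor) fusion protein; buffer or medium: Tris pH 7.5 buffer with BSA; compound: one dose, 20 µM compound, 1% DMSO; times: two 1 h room-temperature incubations shielded from light; benchmarks: unlabeled CBFb 5 µM, positive control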
Hck Nef HTS = inhibitors of human Hck kinase activated by Nef; Recombinant Hck-YEEI plus Nef, Z-Lyte FRET kinase assay; 220,000 tested, 0.68% active; inhibition, % at 20 µM; P08631;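 active = Hck-Nef kinase inhibition above about 50%, limit read from the data; inactive = inhibition below that limit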
Target sequence (P08631 whole entry, looked up): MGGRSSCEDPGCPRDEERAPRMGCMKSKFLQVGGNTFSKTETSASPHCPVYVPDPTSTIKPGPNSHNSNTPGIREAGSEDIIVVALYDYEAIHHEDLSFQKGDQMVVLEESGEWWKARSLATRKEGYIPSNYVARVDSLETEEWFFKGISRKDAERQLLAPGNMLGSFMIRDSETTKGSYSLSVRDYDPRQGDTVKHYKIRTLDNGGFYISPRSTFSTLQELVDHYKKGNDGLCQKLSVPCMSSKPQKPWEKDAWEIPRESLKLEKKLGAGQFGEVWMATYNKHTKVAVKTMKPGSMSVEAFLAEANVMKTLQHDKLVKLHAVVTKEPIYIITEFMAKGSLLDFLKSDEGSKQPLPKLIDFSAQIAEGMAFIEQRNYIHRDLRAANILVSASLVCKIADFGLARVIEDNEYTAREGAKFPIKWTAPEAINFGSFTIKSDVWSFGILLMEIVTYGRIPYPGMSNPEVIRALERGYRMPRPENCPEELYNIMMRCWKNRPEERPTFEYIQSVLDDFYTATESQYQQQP
M18AAP inhibitor = blocks P. falciparum M18 aspartyl aminopeptidase | recombinant PfM18AAP, H-Glu-NHMec fluorogenic cleavage | inhibition, % at 7.35 µM | 290,000 tested, 1.2% active | AID 1822;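 active = inhibition above the campaign mean inhibition over all tested compounds plus 3 SD, cut at about 28% in these data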
RanGTP-Imp inh = inhibitors of RanGTP-importin-beta interaction, primary screen, biochemical, FRET, CFP-Ran, YFP-importin-beta, homogeneous; cell-free CFP-Ran/YFP-importin-beta FRET ratio; inhibition, % (concentration not given with the values); 300,000 tested, 1.1% active;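 active = more than half of the replicate wells show a fall in the fluorescence ratio signal beyond about 16%, limit read from the data, passing the limit was not always enough; inconclusive = exactly half of the replicate wells pass the set limit; inactive = fewer than half of replicates pass the limit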
RBBP9 inhibitor = human RBBP9 hydrolase inhibition; AID 1515; inhibition, % at 7.94 µM; recombinant RBBP9, FP-Rh probe fluorescence polarization; 220,000 tested, 0.2% active;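 active = inhibition above the campaign mean of all tested compounds plus 3 SD, cut at about 14% in these data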
Target sequence (O75884 whole entry, looked up): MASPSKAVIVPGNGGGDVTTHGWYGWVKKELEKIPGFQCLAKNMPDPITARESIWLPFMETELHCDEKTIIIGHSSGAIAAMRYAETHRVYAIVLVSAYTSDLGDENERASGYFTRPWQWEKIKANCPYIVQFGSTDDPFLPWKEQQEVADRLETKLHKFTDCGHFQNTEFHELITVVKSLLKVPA
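Assay system: recombinant human RBBP9; Reagent: Serine-hydrolase probe FP-Rh, 375 nM pre-mixing; Doses: 7.94 µM single dose, 0.794% DMSO; Incubation: 30 min then 45 min, 25 °C; Detection: fluorescence polarization (mP), excitation 525 nm, emission 598 nm; Evaluation: percent inhibition from mP, scaled between DMSO and no-protein wells.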
Numbers stand for hits; i = inactive; ? = inconclusive; nt = no result given. Rows were chosen to be rich in hits. Some 2.9% of all compounds tested hit in one or more screens of this group.

SMILES | Runt-SMMHC FRET | Runt-CBFb FRET | Hck Nef HTS | M18AAP inhibitor | RanGTP-Imp inh | RBBP9 inhibitor
Cc1ccc(-c2cc(-c3ccc(Cl)cc3)c(C#N)c(N)n2)o1 | i | i | i | i | 15.8 | i
O=C(CCC1N=C2c3ccccc3N=C(SCc3ccc(Cl)cc3)N2C1=O)NCc1ccco1 (stereo unspecified) | i | i | i | i | 27 | i
CCN=c1scc(C)n1/N=C/c1cc(Br)c(O)c(OC)c1 | i | i | i | 35 | i | i
Cc1ccc(CNC(=O)C2CCN(C(=O)Nc3ccccc3)CC2)cc1 | nt | nt | nt | i | i | nt
CCN(CC)C(=O)c1ccc(COc2ccc(Cl)c(C)c2)o1 | nt | nt | nt | i | i | nt
Cc1ccc(C(=O)NCCC(=O)Nc2ccccc2C)cc1 | nt | nt | nt | i | i | nt
Cc1ccc(S(=O)(=O)c2c(N)n(NC(=O)C3CC3)c3nc4ccccc4nc23)cc1 | 76 | i | 73 | i | i | i
CCOC(=O)C(CC)n1cnc2c(nnn2-c2ccc(F)cc2)c1=O (stereo unspecified) | nt | nt | nt | i | i | nt
COc1cccc(CNC(=O)c2cccc(Br)c2)c1 | i | i | i | i | 30.4 | i
Nc1ccc2c(c1)Nc1ccccc1CC2 | i | i | i | i | i | i
Cc1cc2cc(C#N)c(NCCNC(=S)NCCCN3CCOCC3)nc2cc1C | 88 | i | i | i | ? | i
Cc1cc([N+](=O)[O-])c(C)cc1-c1ccc(/C=N/NC(=O)Cn2nnnc2N)o1 | i | i | 53 | i | i | i
CC(=O)c1c(C)[nH]c(C(=O)Nc2cccc(C(F)(F)F)c2)c1C | nt | nt | nt | i | i | nt
N/C(=N\OC(=O)/C=C/c1ccccc1)c1ccccn1 | i | i | i | i | i | i
Cc1ccc(NC(=S)NCc2cccnc2)cc1 | i | i | i | i | i | i
Oc1ccc(/C=N/NC(=S)Nc2cccnc2)cc1 | i | i | i | 31 | i | i
Nc1cccc2nc3ccccc3cc12 | 58 | i | 76 | i | 176 | i
CC(C)OC(=O)Cc1nc2sc(-c3ccccc3)cc2c(=O)[nH]1 | nt | nt | nt | i | i | nt
Cn1c(C(=O)N2CCc3ccccc3C2)cc2c(=O)n3ccccc3nc21 | 78.8 | i | i | i | i | i
COc1ccccc1C(=O)NNC(=S)NC(=O)c1sc2ccccc2c1Cl | i | i | i | i | ? | i
C=CCNc1nc(N2CCCCC2)c(C#N)c2c1CN(Cc1ccccc1)CC2 | i | i | i | i | 52 | i
CCCOC1CCCN(C(=O)c2cc(COc3ccc(-n4cncn4)cc3)on2)C1 (stereo unspecified) | nt | nt | nt | i | i | nt
Cc1ccccc1Cn1c(=O)n(C)c(=O)c2sccc21 | nt | nt | nt | i | i | nt
N#C[C@@H]1[C@@H]2C(=O)N(c3ccc4c(c3)OCCO4)C(=O)[C@@H]2C2c3ccccc3C=CN21 (stereo partly specified) | i | i | i | i | 19.4 | i
COC(=O)c1c(N)n(CCCN2CCOCC2)c2nc3ccccc3nc12 | 129.6 | 65.9 | i | i | 20.7 | i
SMILES | Runt-SMMHC FRET | Runt-CBFb FRET | Hck Nef HTS | M18AAP inhibitor | RanGTP-Imp inh | RBBP9 inhibitor
Cc1ccc(S(=O)(=O)c2c(N)n(CC3CCOC3)c3nc4ccccc4nc23)cc1 (stereo unspecified) | i | i | i | i | i | i
Cc1ccccc1CNC(=O)C(=O)NCCC1CCCCN1S(=O)(=O)c1ccccc1 (stereo unspecified) | nt | nt | nt | nt | i | nt
CC(C)Sc1nc(N)c2c3c(sc2n1)CN(C)CC3 | i | i | i | i | 20.5 | i
Cc1cc(C)c(S(=O)(=O)NCC(=O)NCc2ccccn2)c(C)c1 | i | i | i | i | i | i
CN1CCc2nc3sc(C(=O)NCc4ccccc4)c(N)c3cc2C1 | i | i | i | 29.2 | nt | i
CCC(=O)N1CCc2cc(Br)cc(S(=O)(=O)NCc3ccccc3OC)c21 | nt | nt | nt | i | i | nt
CCCCN(C(=O)c1ccc(C#N)cc1)c1c(N)n(CCC)c(=O)[nH]c1=O | nt | nt | nt | i | i | nt
O=C(Cc1c(F)cccc1Cl)N/N=C/c1cccnc1 | nt | nt | nt | i | i | nt
Cc1ccc(S(=O)(=O)N2CCCNCC2)cc1 | nt | nt | nt | i | i | nt
COc1ccccc1N=Cc1c(C)c(C#N)c2[nH]c3ccccc3n2c1=O | i | i | 53.4 | i | i | i
O=C(c1nc2ccccn2c1CN1CCCC(O)C1)N1CCN(C2CCCCC2)CC1 (stereo unspecified) | nt | nt | nt | i | 103 | nt
OCCN1CCN(C(=S)c2ccc(Br)cc2)CC1 | i | i | i | 30 | i | i
O=c1cc(N2CCc3ccccc3C2)[nH]c(=O)n1-c1ccccc1Cl | i | i | i | i | 80 | i
COc1cccc(-n2c(C)cc(/C=C3\C(=N)N4N=C(CC(=O)N5CCOCC5)SC4=NC3=O)c2C)c1 | nt | nt | nt | i | 16 | nt
CCOc1ccc(NC(=O)CSc2ncn[nH]2)c([N+](=O)[O-])c1 | i | i | i | 29.9 | i | i
Cc1onc(-c2c(F)cccc2Cl)c1C(=O)Nc1sc2c(c1C(N)=O)CCC2 | i | i | i | i | 60.6 | i
Cc1c(C(=O)NCCN2CCCC(O)C2)oc2c(F)cccc12 (stereo unspecified) | nt | nt | nt | i | i | nt
O=C(O)CN1C(=O)/C(=C/c2ccsc2)SC1=S | i | i | i | 29.2 | i | i
COc1ccc2nc(NNC(=O)C3COc4ccccc4O3)sc2c1 (stereo unspecified) | i | i | i | 31 | i | i
C[C@]12C=CC(=O)C=C1CC[C@@H]1C2[C@@H](O)C[C@@]2(C)C1CC[C@]2(O)C(=O)COC(=O)CCC(=O)O (stereo partly specified) | nt | nt | nt | i | i | nt
CC1CCc2c(sc3ncn4c(SCC(=O)NCc5ccco5)nnc4c23)C1 (stereo unspecified) | i | i | i | i | i | i
CCOC(=O)N1CCN(CC(O)COc2cc(C)cc(C)c2)CC1 (stereo unspecified) | nt | nt | nt | i | i | nt
CCn1c(SCC(=O)Nc2oc(-c3ccccc3)c(-c3ccccc3)c2C#N)nnc1-c1ccncc1 | i | i | i | i | ? | i
CCOC(=O)c1c(-c2ccc(OC)cc2)csc1/N=C/N(C)C | i | i | i | i | i | i
CC(=O)NCCN=C(C)c1sc2ccccc2c1O | i | i | i | i | 54 | i
Cc1ccc(C(=O)NCc2ccco2)cc1S(=O)(=O)N1CCCC1 | nt | nt | nt | i | i | nt
CCn1c(-c2c(Cl)c(C)nn2C)n[nH]c1=S | i | i | i | 32 | i | i
Cc1oc2cc(O)cc(C)c2c(=O)c1-c1cnn(-c2ccccc2)c1 | i | i | i | i | i | i
